Compound activity from PubChem.
Kir21 block – inhibitors of mouse Kir2.1 inward-rectifier potassium channel; Inward rectifier potassium channel 2 (Mus musculus), P35561; HEK293-Kir2.1, FluxOR thallium flux fluorescence; active compounds read low; B-score at 10 µM; 310,000 tested, 0.85% active;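 active = fluorescence ratio B-score at or below minus 3 SD of library scores, with starting-brightness B-score within 2 SD, cut at about -4.2 in these data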;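 note: channel flux triggered by added potassium and thallium sulfate stimulus; B-score of peak minus minimum fluorescence over baseline after thallium stimulus; more negative B-score means stronger Kir2.1 block with less thallium influx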
Target sequence (P35561 whole entry, looked up): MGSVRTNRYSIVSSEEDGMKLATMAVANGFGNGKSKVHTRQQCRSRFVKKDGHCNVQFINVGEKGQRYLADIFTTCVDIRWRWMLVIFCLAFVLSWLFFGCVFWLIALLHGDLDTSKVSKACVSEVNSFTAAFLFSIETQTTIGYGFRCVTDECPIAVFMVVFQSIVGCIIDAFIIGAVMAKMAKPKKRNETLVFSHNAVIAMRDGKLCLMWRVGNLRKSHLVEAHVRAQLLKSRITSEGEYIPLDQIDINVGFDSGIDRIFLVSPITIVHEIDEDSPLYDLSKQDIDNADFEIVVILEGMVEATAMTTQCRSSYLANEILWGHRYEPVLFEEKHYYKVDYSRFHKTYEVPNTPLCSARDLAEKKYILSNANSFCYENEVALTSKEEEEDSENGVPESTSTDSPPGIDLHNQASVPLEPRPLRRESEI
KCNK9 inh – KCNK9 potassium channel inhibitors, primary screen, HEK293 cells, thallium flux. FluxOR thallium flux fluorescence; active compounds read low. B-score at 10 µM. AID 488922, 2010. Potassium channel subfamily K member 9 (Homo sapiens), Q9NPC2. 310,000 tested, 1.2% active;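 active = ratio B-score over 3 SD below the library mean, with starting fluorescence within 5 SD of its mean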;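 note: negative B-score means less thallium flux so channel inhibition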
KCNQ1 inh – inhibitors of human KCNQ1 channel, primary screen, cell-based, thallium flux, high-throughput. Potassium voltage-gated channel subfamily KQT member 1 (Homo sapiens), P51787. CHO-K1 KCNQ1, FluxOR thallium flux fluorescence; active compounds read high. B-score at 10 µM. 310,000 tested, 1.3% active. AID 2642, 2010;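 active = compounds whose thallium flux B-score, printed positive for inhibition, exceeds three library SD while starting fluorescence stays within three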;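 note: channel opened by potassium depolarization with thallium stimulus after 20 min compound exposure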
KCNK3 inh – human KCNK3 channel inhibitors, primary screen, CHO cells, FluxOR thallium flux, B-score; Potassium channel subfamily K member 3 (Homo sapiens), O14649; 340,000 tested, 0.84% active; FluxOR fluorescence; active compounds read low; B-score at 10 µM; AID 602410, 2012;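 active = B-score under library mean minus 4 SD, starting fluorescence ratio at most library mean plus 5 SD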;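 note: more negative B-score means stronger inhibition of thallium flux through KCNK3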
KCNQ1 act – potentiators or activators of KCNQ1 channel, primary screen, cell-based, thallium flux, high-throughput; Potassium voltage-gated channel subfamily KQT member 1 (Homo sapiens), P51787; CHO-K1 KCNQ1, thallium flux FluxOR fluorescence; active compounds read high; B-score at 10 µM; 310,000 tested, 0.35% active; AID 2648, 2010;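 active = fluorescence ratio B-score, a plate-corrected score, at least three library SD, with initial intensity B-score within 5 SD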
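Test system: CHO-K1 cells stably expressing KCNQ1 / Medium: assay buffer / Also added: depolarizing K+/Tl+ stimulus, K2SO4 and Tl2SO4 each 12.5 mM in 5x stock / Incubation: 90 min dye loading and 20 min compound exposure, both at room temperature / Signal: thallium influx via FluxOR fluorescence, kinetic imaging / Evaluation: B score of baseline-normalized fluorescence ratio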
hERG protect – hERG rescue from dofetilide block, primary screen, cell-based, CHO-hERG, FluxOR thallium flux, dofetilide IC70; dofetilide IC70 present; activation (rescue from dofetilide block), less the hit threshold, % at 10 µM; 310,000 tested, 0.51% active;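 active = activation above the mean of controls blocked by dofetilide plus 5 SD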;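 note: thallium influx through hERG after potassium depolarization seen as dye fluorescence rise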
KCNK9 block conf – KCNK9 potassium channel inhibitors, confirmation, HEK293 cells, thallium flux, duplicate; shares compounds with KCNK9 inh; FluxOR thallium flux fluorescence; inhibition, % at 10 µM; 4,900 tested, 43% active; AID 492992, 2010;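 active = thallium signal inhibited by more than 5 SD of the compound-free buffer control wells, on both duplicate plates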;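 note: 0% = assay buffer control wells without compound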
Kir2-1 spec – mouse Kir2.1 channel inhibition, confirmation, selectivity assay for KCNK9 modulator project, cell-based, HEK293, thallium flux; 4,900 tested, 4% active; Kir2.1 cells, FluxOR thallium flux fluorescence; inhibition, % at 10 µM; shares compounds with KCNK9 inh;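 active = thallium signal drop more than 5 SD beyond the mean of the no-compound control wells, seen in both duplicate plates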;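 note: signal is fluorescence rise after thallium addition divided by baseline fluorescence; plate controls were assay buffer only for no effect and full block by chlorpromazine control for full effect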
KCNK9 uninduced – thallium flux in non-induced HEK293 cells, confirmation, counter-screen for KCNK9 inhibitor project, cell-based, second counter screen, non-induced KCNK9-HEK293; inhibition, % at 10 µM; shares compounds with KCNK9 inh; 4,900 tested, 40% active; AID 492997, 2010; FluxOR thallium flux;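 active = thallium signal drop beyond 5 SD of the untreated control mean, on both duplicate plates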;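 note: plate controls were buffer only IC0 wells for no effect and SID17386958 at its maximal inhibitory level for full effect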
An asterisk follows results filed as active; i = inactive; nt = no result shown. A selection: hits, their analogues and other compounds. The true share with any hit is near 3.7%.

SMILES	Kir21 block	KCNK9 inh	KCNQ1 inh	KCNK3 inh	KCNQ1 act	hERG protect	KCNK9 block conf	Kir2-1 spec	KCNK9 uninduced
CCc1nnc(NC(=O)c2ccc(Cl)c(S(=O)(=O)N3CCc4ccccc43)c2)s1	-2.06	-12.7*	i	i	i	-13.9	67.5%*	i	41.5%*
O=C(Cc1ccc(Cl)c(Cl)c1)N1CCOCC1	0.98	i	i	i	i	-5.1	nt	nt	nt
N#CCSc1nc2c(c(=O)n1Cc1ccco1)C1(CCCC1)Cc1ccccc1-2	-1.65	-14.5*	6*	i	i	-3.6	54.5%*	i	33.0%*
O=C(Nc1cccc(Cl)c1)C1C2CCC3C(CCC21)C3(Cl)Cl (stereo not drawn)	-0.86	i	i	i	i	-15.4	i	i	i
Cc1ccc(-n2nc(C)cc2Nc2ncc(Cl)cc2Cl)cc1	-1.82	i	i	i	i	-5.3	nt	nt	nt
COc1cc(/C=C/C(=O)NC(C)C2CC3CCC2C3)cc(OC)c1OC (stereo not drawn)	-0.44	i	i	i	i	-6.0	nt	nt	nt
Cc1ccccc1OCC(O)CN1CCN(CCN2C(=O)c3cccc4cccc(c34)C2=O)CC1 (stereo not drawn)	0.09	i	i	i	i	-9.9	i	i	i
CC1CCCC(C)N1C(=O)c1cc(-c2ccc3c(c2)OCO3)on1 (stereo not drawn)	-0.77	i	i	i	i	-10.3	nt	nt	nt
O=C(COC(=O)COc1ccccc1[N+](=O)[O-])NC1CCCCC1	nt	nt	nt	i	nt	nt	nt	nt	nt
COc1ccc(S(=O)(=O)NCC2(N3CCOCC3)CCCCC2)cc1OC	nt	nt	nt	i	nt	nt	nt	nt	nt
COCCCN(C(=O)C1CCC1)c1c(N)n(Cc2ccccc2)c(=O)[nH]c1=O	nt	nt	nt	i	nt	nt	nt	nt	nt
CC(C)(C)c1ccc(Cn2c(=N)n(CC(O)c3ccco3)c3ccccc32)cc1 (stereo not drawn)	-6.23*	-11*	9*	-11.8*	i	-32.0	40.0%*	43.0%*	26.0%*
CCN(CC)CCOC(=O)CCc1cccc2ccccc12	0.04	i	i	i	i	-2.0	nt	nt	nt
CCOC(=O)N/N=C/c1c(C)c(C(=O)c2ccc(F)cc2)n2ccccc12	-0.04	-11.4*	i	i	i	-11.8	i	i	i
CC1CCCCC1NC(=O)c1cccc(S(=O)(=O)N2CCN(Cc3ccccc3)CC2)c1 (stereo not drawn)	1.04	i	i	i	i	-11.8	i	i	i
CCN(CC(=O)Nc1ccc2c(c1)OCCO2)C(=O)c1cc(=O)[nH]c2ccccc12	-0.35	i	i	i	i	-18.6	nt	nt	nt
CC(C)n1nc(C(=O)Nc2nnc(SCc3c(Cl)cccc3Cl)s2)c2ccccc2c1=O	0.05	i	i	i	i	-14.6	i	i	i
CC(=O)c1cccc(CN2CCCC(N3CCN(c4ccccc4F)CC3)C2)c1 (stereo not drawn)	2.59	i	i	i	i	-4.0	i	i	i
